According to publication PMC7845017 (ACS Central Science, 2021):

Assays:
Assay in all cases: Broth microdilution MIC
P. aeruginosa PAO1 = assay type: cell-based, Pseudomonas aeruginosa; details: P. aeruginosa PAO1, Müller-Hinton medium, 16–20 h at 37 °C; at least two independent duplicates
Method in brief: (§1)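 MIC reported in μg/mL. Each strain was grown in Müller-Hinton medium and incubated for 16–20 h at 37 °C. Every strain was tested in at least two independent duplicates.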

A. baumannii ATCC 19606 = assay type: cell-based, Acinetobacter baumannii; details: A. baumannii ATCC 19606, Müller-Hinton medium, 16–20 h at 37 °C; at least two independent duplicates
Method in brief: as §1

E. coli W3110 = assay type: cell-based, Escherichia coli; details: E. coli W3110, Müller-Hinton medium, 16–20 h at 37 °C; at least two independent duplicates
Method in brief: as §1

K. pneumoniae NCTC418 = assay type: cell-based, Klebsiella pneumoniae; details: K. pneumoniae NCTC418, Müller-Hinton medium, 16–20 h at 37 °C; at least two independent duplicates
Method in brief: as §1

Row | Substance | P. aeruginosa MIC (P. aeruginosa PAO1) [µg/mL] | A.baumannii MIC (A. baumannii ATCC 19606) [µg/mL] | E. coli MIC (E. coli W3110) [µg/mL] | K. pneumoniae MIC (K. pneumoniae NCTC418) [µg/mL]
1 | ILPWKWPWWPWRR [sr-Indo] | >64 | 8 | 16 | 16
2 | KYKKALKKLAKLL [sr-SB1] | >64 | >64 | 32 | >64
3 | VQWRAIRVRVIR [sr-DJK5] | >64 | >64 | 16 | >64
4 | KYKKALKKLAKLL [sr^1/3-SB1] | >64 | >64 | 16 | >64
5 | KYKKALKKLAKLL [rac-SB1] | 2 | 2 | 1 | 16

Second part, the substance after the results:

Row | P. aeruginosa MIC (P. aeruginosa PAO1) [µg/mL] | A.baumannii MIC (A. baumannii ATCC 19606) [µg/mL] | E. coli MIC (E. coli W3110) [µg/mL] | K. pneumoniae MIC (K. pneumoniae NCTC418) [µg/mL] | Substance
6 | >64 | >64 | 16 | >64 | KYKKALKKLAKLL [sr^3/1-SB1]
7 | 0.25 | 0.25 | 0.25 | 0.25 | polymyxin B [PMB, reference compound]
